This assay concerns the target G protein-activated inward rectifier potassium channel 2 (Homo sapiens) + G protein-activated inward rectifier potassium channel 3 (Homo sapiens) (UniProt P48051+Q92806). Nature of the assay: GIRK2/3 channel activators by patch clamp, confirmation, GIRK activator project, HEK-293 hGIRK2/3, whole-cell voltage clamp, Ba2+-sensitive current (AID 623974). A digest of the protocol:
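test system = HEK-293 cells stably expressing human GIRK2/3 potassium channels | dosing = compound concentration series fitted by four-parameter logistic curve | technique = whole-cell patch clamp, -70 mV holding, barium subtraction | measure = Barium-blocked steady-state current density, % of methyl pentanediol response | schedule = recording 24–72 h post-plating | buffer or medium = 20K bath, KCl pipette solution pH 7.4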

Activity calls are given as the source filed them. The rule behind the calls is not given here.

Chain of G protein-activated inward rectifier potassium channel 2 (Homo sapiens) + G protein-activated inward rectifier potassium channel 3 (Homo sapiens) (P48051 whole entry, looked up): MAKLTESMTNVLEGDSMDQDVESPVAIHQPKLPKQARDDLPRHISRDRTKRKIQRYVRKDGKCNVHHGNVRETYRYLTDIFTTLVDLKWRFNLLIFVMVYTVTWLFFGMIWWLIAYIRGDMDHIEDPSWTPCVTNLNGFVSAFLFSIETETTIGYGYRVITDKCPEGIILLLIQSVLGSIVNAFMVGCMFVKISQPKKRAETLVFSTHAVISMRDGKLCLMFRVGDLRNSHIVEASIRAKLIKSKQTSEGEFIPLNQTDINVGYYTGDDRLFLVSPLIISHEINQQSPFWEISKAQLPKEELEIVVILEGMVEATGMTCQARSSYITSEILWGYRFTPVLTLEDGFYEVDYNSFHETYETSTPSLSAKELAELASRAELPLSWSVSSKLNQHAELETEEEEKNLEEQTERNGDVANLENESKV
Chain of G protein-activated inward rectifier potassium channel 2 (Homo sapiens) + G protein-activated inward rectifier potassium channel 3 (Homo sapiens) (Q92806 whole entry, looked up): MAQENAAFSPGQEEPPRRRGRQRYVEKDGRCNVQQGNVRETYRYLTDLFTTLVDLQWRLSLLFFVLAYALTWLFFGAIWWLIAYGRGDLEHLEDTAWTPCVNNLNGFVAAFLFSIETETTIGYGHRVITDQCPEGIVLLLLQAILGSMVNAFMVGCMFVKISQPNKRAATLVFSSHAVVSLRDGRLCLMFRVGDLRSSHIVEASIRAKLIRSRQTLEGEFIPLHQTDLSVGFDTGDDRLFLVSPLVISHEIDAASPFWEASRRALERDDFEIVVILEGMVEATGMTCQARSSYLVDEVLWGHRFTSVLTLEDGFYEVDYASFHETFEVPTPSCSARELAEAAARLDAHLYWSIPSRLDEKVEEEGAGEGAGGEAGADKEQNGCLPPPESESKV

Turning to `Cc1cc(NC(=O)Nc2ccc(F)c(F)c2)n(-c2ccccc2)n1`, the result was inactive.

Source of the values: PubChem BioAssay AID623974 (Vanderbilt High Throughput Screening Facility, 2012).
